Laboratory results taken from ChEMBL document CHEMBL5038583, “Highly Potent and Selective Butyrylcholinesterase Inhibitors for Cognitive Improvement and Neuroprotection” (J Med Chem, 2021).
Activity calls are given as the source filed them. No cut-off for these calls is given here.

How the values were obtained:
[1] = target: Cholinesterase (Equus caballus) (UniProt P81908); experiment: Inhibition of equine serum BChE at 10 uM using butyrylthiocholine iodide as substrate preincubated for 5 mins followed by substrate addition and measured after 2 mins by DTNB-reagent based Ellman's method relative to control; conditions: time 7.0 min
How it was run: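 Ellman method with equine BChE at 2.5 units/mL in pH 8.0 phosphate buffer with DTNB. Preincubation 5 min at room temperature, then butyrylthiocholine iodide (0.075 M solution) added; absorbance at 412 nm after 2 min. Ethanol sample gives 100% activity. Triplicates, at least three runs.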

Cholinesterase [2] = target: Cholinesterase (Equus caballus, UniProt P81908); experiment: Inhibition of equine serum BChE using butyrylthiocholine iodide as substrate preincubated for 5 mins followed by substrate addition and measured after 2 mins by DTNB-reagent based Ellman's method
[3] = Toxicity in ICR mouse assessed as increase in body weight administered for 14 days and measured daily; conditions: in vivo, 15 mg/kg, 336 h
Cholinesterase [4] = target: Cholinesterase (Homo sapiens, UniProt P06276); experiment: Inhibition of human serum BChE using butyrylthiocholine iodide as substrate preincubated for 20 mins followed by substrate addition and measured after 2 mins by DTNB-reagent based Ellman's method
How it was run: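 hBChE at 0.015 units/mL with DTNB in phosphate buffer pH 8.0, preincubated 20 min at room temperature with at least six concentrations (10⁻⁴−10⁻⁹). Butyrylthiocholine iodide (0.075 M solution) added; A412 read after 2 min at 25 °C. IC50 from % activity vs log concentration; triplicates in at least three runs.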

[5] = Acute toxicity in ICR mouse assessed as animal death at […]; conditions: in vivo, po, 1000 mg/kg, 336 h
L02 = experiment: Cytotoxicity against human L02 cells assessed as survival rate at 100 uM incubated for 24 hrs by MTT assay; type: functional
How it was run: (§1)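 Cells seeded at 1 × 10⁴/well in DMEM with 10% FBS and left overnight, then given compound (DMSO stock diluted in DMEM) for 24 h at 37 °C. MTT added for 4 h, formazan dissolved in DMSO, absorbance read at 492 nm. Viability taken as OD treated/OD DMEM × 100%; IC50 from three independent experiments, mean SD.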

Mus musculus [6] = experiment: Anti-alzheimer activity in amyloid beta(1 to 42)-induced ICR mouse model of cognitive impairment assessed as enhanced alternation performance by measuring total number of arm entries at 15 mg/kg, ig administered at days 2 to 14 and measured on day 15 by Y-maze test; type: functional
How it was run: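 Oligomerized Aβ1-42 (10 μg per mouse, icv) given on day 1; saline icv for sham. Dosing 15 mg/kg ig on days 2−14 (donepezil as positive control), n = 8. Spontaneous alternation read on day 15 in a three-arm grey PVC Y maze, arms at 120°. Mean SD.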

HepG2 = experiment: Cytotoxicity against human HepG2 cells assessed as survival rate at 100 uM incubated for 24 hrs by MTT assay; type: functional; how it was run: as §1
SH-SY5Y = experiment: Cytotoxicity against human SH-SY5Y cells assessed as survival rate at 100 uM incubated for 24 hrs by MTT assay; type: functional; how it was run: as §1
Mus musculus [7] = experiment: Anti-alzheimer activity in amyloid beta(1 to 42)-induced ICR mouse model of cognitive impairment assessed as reduction in escape latency time at 15 mg/kg, ig administered at days 2 to 14 by Morris water maze test; type: functional
How it was run: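 Mouse model by icv oligomerized Aβ1-42 (10 μg/mouse, aggregated 24 h at 37 °C in saline) on day 1; 15 mg/kg ig on days 2−14, n = 8. Morris water maze training on days 9−13, probe trial day 14, escape latency and track recorded. Mean SD.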

PC-12 = experiment: Cytotoxicity against rat PC-12 cells assessed as survival rate at 10 uM incubated for 24 hrs by MTT assay; type: functional; how it was run: as §1
[8] = Hepatotoxicity in ICR mouse assessed as change in aspartate aminotransferase activity at 1 g/kg, ig administered daily for 14 days measured upto 36 hrs post-administration; type: toxicity; conditions: in vivo, po, 1000 mg/kg, 336 h, time 14 day
How it was run: (§2)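 Heparinized serum from ICR mice taken at 8, 22 and 36 h after oral compound or saline control; AST and ALT activities measured.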

[9] = Effective permeability of the compound in pH 7.4 PBS/EtOH (70:30) at 100 ug/ml incubated for 18 hrs by PAMPA-BBB assay; type: ADME; conditions: dose 100 µg/ml, read-out: Peff
How it was run: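 PAMPA-BBB with porcine brain lipid in dodecane (20 mg/mL) on PVDF filter. Donor holds compound at 100 μg/mL final (from 5 mg/mL DMSO stock) in PBS pH 7.4/EtOH 70:30; acceptor holds the same buffer. Incubated 18 h at 25 °C; donor and acceptor concentrations by UV at five wavelengths. Four wells, at least three runs, nine permeability standards; mean ± SD.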

Mus musculus [10] = experiment: Antialzheimer activity in ICR mouse assessed as reduction in scopolamine-induced cognitive impairment at 30 mg/kg, ig administered for 10 consecutive days by Morris water maze test; type: functional, organism-based; conditions: time 10.0 day
How it was run: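 Male ICR mice (8−10 weeks, 18−20 g), n = 8 per group. Compound at 15 or 30 mg/kg intragastric in DMSO/saline (10:90), given 30 min before scopolamine 3 mg/kg i.p., for 10 consecutive days; tacrine 15 mg/kg as reference. Morris water maze: 5 days of training, probe trial on day 6 with platform removed. Escape latency and trajectory recorded; mean ± SD.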

[11] = Hepatotoxicity in ICR mouse assessed as change in alanine aminotransferase activity at 1 g/kg, ig administered daily for 14 days measured upto 36 hrs post-administration; type: toxicity; conditions: in vivo, po, 1000 mg/kg, 336 h, time 14 day; how it was run: as §2
[12] = Metabolic stability in human liver microsomes assessed as intrinsic clearance at 1 uM measured upto 45 mins in presence of NADPH by LC/MS/MS analysis; type: ADME, Microsome; conditions: read-out: CLH
How it was run: (§3)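 Human liver microsomes 0.5 mg/mL, compound 1 μM final, NADPH 2 mM, at 37 °C. Reactions stopped at 0, 5, 15, 30 and 45 min with acetonitrile containing imipramine internal standard. LC/MS/MS quantitation relative to 0 min; initial rates used for t1/2 and intrinsic clearance; ketanserin as assay control. Mean of two independent experiments.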

[13] = Metabolic stability in human liver microsomes assessed as half life at 1 uM measured upto 45 mins in presence of NADPH by LC/MS/MS analysis; type: ADME, Microsome; how it was run: as §3
[14] = Acute toxicity in ICR mouse assessed as abnormal behaviour at 1 g/kg, ig administered […]; conditions: in vivo, po, 1000 mg/kg
How it was run: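 Single dose of 1 g/kg given intragastrically on day 1 to overnight-fasted mice (15−18 g), suspended in 5% DMSO, 40% PEG 400, 55% saline. Male and female groups (n = 9), with vehicle controls. Death, daily behaviour and body mass followed over the next 2 weeks.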

Mus musculus [15] = experiment: Anti-alzheimer activity in amyloid beta(1 to 42)-induced ICR mouse model of cognitive impairment assessed as simplification of trajectories at 15 mg/kg, ig administered at days 2 to 14 by Morris water maze test; type: functional, organism-based
How it was run: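 ICR mice, n = 8 per group. Aggregated Aβ1-42 (5 mM DMSO stock incubated 24 h at 37 °C in saline at 2 mg/mL) given 10 μg per mouse icv on day 1; saline icv for sham. Compound 15 mg/kg intragastric on days 2−14; donepezil reference. Morris water maze training days 9−13, probe trial day 14; tracks recorded; mean ± SD.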

[16] = Hepatotoxicity in ICR mouse assessed as morphological changes in liver at 1 g/kg, ig administered daily for 14 days analysed after 22 hrs post-administration by hematoxylin and eosin staining based analysis; type: toxicity, tissue-based; conditions: in vivo, po, 1000 mg/kg, 336 h, time 14 day
How it was run: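 Liver from male mice taken 22 h after compound or vehicle; hematoxylin−eosin staining, viewed at ×100.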

BV-2 = experiment: Cytotoxicity against mouse BV-2 cells assessed as survival rate at 100 uM incubated for 24 hrs by MTT assay; type: functional; how it was run: as §1

Cholinesterase (Equus caballus, UniProt P81908), sequence (P81908 whole entry): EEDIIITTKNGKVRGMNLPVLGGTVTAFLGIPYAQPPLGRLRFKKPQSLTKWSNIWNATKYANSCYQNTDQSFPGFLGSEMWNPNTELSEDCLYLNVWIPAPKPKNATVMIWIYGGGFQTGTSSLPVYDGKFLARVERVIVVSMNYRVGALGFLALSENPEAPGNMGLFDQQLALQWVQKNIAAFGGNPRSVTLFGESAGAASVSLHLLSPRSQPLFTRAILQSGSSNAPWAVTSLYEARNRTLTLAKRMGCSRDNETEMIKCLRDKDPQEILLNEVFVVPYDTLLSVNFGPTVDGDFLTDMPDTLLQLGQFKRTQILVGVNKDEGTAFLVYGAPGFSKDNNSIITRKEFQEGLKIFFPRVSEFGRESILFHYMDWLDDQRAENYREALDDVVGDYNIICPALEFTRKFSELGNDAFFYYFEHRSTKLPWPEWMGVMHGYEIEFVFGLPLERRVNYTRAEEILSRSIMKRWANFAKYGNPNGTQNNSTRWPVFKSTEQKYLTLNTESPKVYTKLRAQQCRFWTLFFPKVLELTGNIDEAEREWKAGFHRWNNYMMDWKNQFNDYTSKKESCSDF
Cholinesterase (Equus caballus), sequence (P81908 whole entry): as above
Cholinesterase (Homo sapiens, UniProt P06276), sequence (P06276 whole entry): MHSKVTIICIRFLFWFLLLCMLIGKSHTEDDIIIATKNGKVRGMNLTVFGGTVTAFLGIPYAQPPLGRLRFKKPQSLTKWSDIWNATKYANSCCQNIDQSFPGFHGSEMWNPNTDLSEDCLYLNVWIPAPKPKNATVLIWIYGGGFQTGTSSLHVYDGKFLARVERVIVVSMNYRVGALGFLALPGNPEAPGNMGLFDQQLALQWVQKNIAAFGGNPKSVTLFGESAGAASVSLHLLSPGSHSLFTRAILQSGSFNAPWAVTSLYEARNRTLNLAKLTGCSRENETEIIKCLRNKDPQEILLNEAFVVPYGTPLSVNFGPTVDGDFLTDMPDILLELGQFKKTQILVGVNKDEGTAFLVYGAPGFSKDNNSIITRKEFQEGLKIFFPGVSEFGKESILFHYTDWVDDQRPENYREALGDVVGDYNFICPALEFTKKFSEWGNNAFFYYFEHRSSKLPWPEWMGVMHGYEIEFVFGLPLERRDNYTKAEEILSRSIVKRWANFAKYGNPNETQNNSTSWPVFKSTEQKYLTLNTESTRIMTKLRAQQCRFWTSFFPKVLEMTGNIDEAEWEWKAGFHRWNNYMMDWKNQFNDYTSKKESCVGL

O=C(Cn1c(-c2ccoc2)nc2ccccc21)Nc1ccc2ncccc2c1
inhibition [1]: < 50%

Cc1ccc(NC(=O)Cn2c(-c3nonc3N)nc3ccccc32)cc1
IC50 (Cholinesterase [2]): 10300 nM

COc1cc2c(cc1OC)C(=O)C(CC1CCN(Cc3ccccc3)CC1)C2 (configuration not stated) [DONEPEZIL]
Activity [3]: Toxic

COC(=O)c1cccc(NC(=O)Cn2c(-c3nonc3N)nc3ccccc32)c1
IC50 (Cholinesterase [4]): 180 nM
IC50 (Cholinesterase [2]): 27 nM

Nc1nonc1-c1nc2ccccc2n1CCCCC(=O)Nc1ccc2ncccc2c1
inhibition [1]: < 50%

Nc1nonc1-c1nc2ccccc2n1CC(=O)Nc1ccccc1F
IC50 (Cholinesterase [2]): 124 nM

Nc1nonc1-c1nc2ccccc2n1CC(=O)Nc1ccnc2ccccc12
IC50 (Cholinesterase [4]): 212 nM
IC50 (Cholinesterase [2]): 51 nM

Nc1nonc1-c1nc2ccccc2n1CC(=O)Nc1ccc2ccccc2c1
IC50 (Cholinesterase [2]): 352000 nM

Nc1nonc1-c1nc2ccccc2n1CC(=O)Nc1ccc(-c2ccccc2)cc1
inhibition [1]: < 50%

COC(=O)c1ccc(NC(=O)Cn2c(-c3nonc3N)nc3ccccc32)cc1
IC50 (Cholinesterase [2]): 5380 nM

O=C(Cn1c(-c2ccccc2[N+](=O)[O-])nc2ccccc21)Nc1ccc2ncccc2c1
inhibition [1]: < 50%

Nc1ccccc1-c1nc2ccccc2n1CC(=O)Nc1ccc2ncccc2c1
inhibition [1]: < 50%

CC(=O)c1cccc(NC(=O)Cn2c(-c3nonc3N)nc3ccccc32)c1
IC50 (Cholinesterase [2]): 191 nM

COc1cccc(NC(=O)Cn2c(-c3nonc3N)nc3ccccc32)c1
IC50 (Cholinesterase [2]): 1710 nM

Cc1cccc(NC(=O)Cn2c(-c3nonc3N)nc3ccccc32)c1
IC50 (Cholinesterase [2]): 236 nM

O=C(Cn1c(-c2ccccc2)nc2ccccc21)Nc1ccc2ncccc2c1
inhibition [1]: < 50%

CC(=O)Nc1ccc(NC(=O)Cn2c(-c3nonc3N)nc3ccccc32)cc1
IC50 (Cholinesterase [2]): 6540 nM

Nc1nonc1-c1nc2ccccc2n1CC(=O)Nc1ccc(Br)cc1
inhibition [1]: < 50%

Nc1nonc1-c1nc2ccccc2n1CC(=O)Nc1ccc2ncccc2c1
IC50 (Cholinesterase [2]): 705 nM

Nc1nonc1-c1nc2ccccc2n1CC(=O)Nc1ccc(Br)c2ccccc12
Activity [5]: Non-Toxic
Activity (L02): 86.55%
Activity (Mus musculus [6]): Active
Activity (HepG2): 73.24%
Activity (SH-SY5Y): 62.37%
Activity (Mus musculus [7]): Active
Activity (PC-12): 52.21%
Activity [8]: Non-Toxic
Activity [3]: Toxic
IC50 (Cholinesterase [4]): 32 nM
IC50 (Cholinesterase [2]): 6 nM
Papp at 18 h, 100 ug/ml [9]: 11.7 ×10⁻⁶ cm/s
Activity (Mus musculus [10]): Active
Activity [11]: Non-Toxic
CLint scaled at 1 µM [12]: 54 mL/min/kg
half-life at 1 µM [13]: 32.2 min
Activity [14]: Non-Toxic
Activity (Mus musculus [15]): Active
Activity [16]: Non-Toxic
Activity (BV-2): 55.66%

N#Cc1cccc(NC(=O)Cn2c(-c3nonc3N)nc3ccccc32)c1
IC50 (Cholinesterase [4]): 250 nM
IC50 (Cholinesterase [2]): 51 nM

Nc1nonc1-c1nc2ccccc2n1CC(=O)Nc1cccc2ncccc12
IC50 (Cholinesterase [2]): 920 nM

Nc1nonc1-c1nc2ccccc2n1CCC(=O)Nc1ccc2ncccc2c1
IC50 (Cholinesterase [2]): 253 nM

CC(=O)c1ccc(NC(=O)Cn2c(-c3nonc3N)nc3ccccc32)cc1
IC50 (Cholinesterase [2]): 2270 nM

CC(=O)Nc1cccc(NC(=O)Cn2c(-c3nonc3N)nc3ccccc32)c1
IC50 (Cholinesterase [2]): 1130 nM

Cc1cccc(NC(=O)Cn2c(-c3nonc3N)nc3ccccc32)c1C
IC50 (Cholinesterase [2]): 326 nM

Nc1ccc(NC(=O)Cn2c(-c3nonc3N)nc3ccccc32)cc1
inhibition [1]: < 50%

Cc1cc2nc(-c3nonc3N)n(CC(=O)Nc3ccc4ncccc4c3)c2cc1C
IC50 (Cholinesterase [2]): 11300 nM

Nc1nonc1-c1nc2ccccc2n1CC(=O)Nc1cccc(Br)c1
IC50 (Cholinesterase [4]): 212 nM
IC50 (Cholinesterase [2]): 83 nM

Nc1nonc1-c1nc2ccccc2n1CC(=O)Nc1ccc(Cl)cc1
inhibition [1]: < 50%

Nc1nonc1-c1nc2ccccc2n1CC(=O)Nc1cccc(F)c1F
IC50 (Cholinesterase [2]): 270 nM

Nc1nonc1-c1nc2ccccc2n1CC(=O)Nc1cccc(Cl)c1
IC50 (Cholinesterase [4]): 128 nM
IC50 (Cholinesterase [2]): 33 nM

Nc1nonc1-c1nc2ccccc2n1CC(=O)Nc1ccc([N+](=O)[O-])cc1
IC50 (Cholinesterase [4]): 80 nM
IC50 (Cholinesterase [2]): 30 nM

Nc1nonc1-c1nc2ccccc2n1CC(=O)Nc1cccc(F)c1
IC50 (Cholinesterase [2]): 1040 nM

Cc1cc2nc(-c3nonc3N)n(CC(=O)Nc3cccc4ccccc34)c2cc1C
IC50 (Cholinesterase [2]): 108 nM

Nc1nonc1-c1nc2ccccc2n1CC(=O)Nc1ccccc1Cl
IC50 (Cholinesterase [2]): 2730 nM

Nc1nonc1-c1nc2ccccc2n1CC(=O)Nc1ccccc1
IC50 (Cholinesterase [2]): 2960 nM

Nc1nonc1-c1nc2ccccc2n1CC(=O)Nc1ccc2ccccc2n1
IC50 (Cholinesterase [2]): 507 nM

COc1cc(NC(=O)Cn2c(-c3nonc3N)nc3ccccc32)cc(OC)c1OC
IC50 (Cholinesterase [2]): 6640 nM

Nc1nonc1-c1nc2ccccc2n1CC(=O)Nc1ccc2c(c1)OCO2
IC50 (Cholinesterase [2]): 2210 nM

Cc1cc2nc(-c3nonc3N)n(CC(=O)Nc3cnc4ccccc4c3)c2cc1C
IC50 (Cholinesterase [2]): 28500 nM

COc1ccc(NC(=O)Cn2c(-c3nonc3N)nc3ccccc32)cc1
inhibition [1]: < 50%
